According to ChEMBL document CHEMBL4219055, “Structure-based design, synthesis, and biological evaluation of imidazo[1,2-b]pyridazine-based p38 MAP kinase inhibitors” (Bioorg Med Chem, 2018):
≈ marks a conversion by molar mass, not a printed value.

What was measured:
[1] = Metabolic stability in rat liver microsomes at 1 uM after 20 mins in presence of NADPH by HPLC analysis; type: ADME, microsome
[2] = Aqueous solubility in pH 6.8 buffer solution by HPLC analysis; type: physicochemical
[3] = Metabolic stability in human liver microsomes at 1 uM after 20 mins in presence of NADPH by HPLC analysis; type: ADME, microsome
[4] = Oral bioavailability in Crl:CD(SD) rat at 3 mg/kg by LC-MS/MS analysis; type: ADME, organism-based; conditions: in vivo
How it was run: (§1)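 Rats were dosed i.v. at 0.2 mg/kg and p.o. at 3.0 mg/kg. Oral dosing was a suspension in 0.5% methyl cellulose or in corn oil, depending on the compound. Vd and CL came from i.v. dosing. Values are means of three animals.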

[5] = Tmax in Crl:CD(SD) rat at 3 mg/kg, po by LC-MS/MS analysis; type: ADME, organism-based; conditions: in vivo; how it was run: as §1
[6] = Volume of distribution in Crl:CD(SD) rat at 0.2 mg/kg, iv by LC-MS/MS analysis; type: ADME, organism-based; conditions: in vivo; how it was run: as §1
[7] = AUC in Crl:CD(SD) rat at 3 mg/kg, po by LC-MS/MS analysis; type: ADME, organism-based; conditions: in vivo
How it was run: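 Rats dosed orally at 3.0 mg/kg as a suspension in either 0.5% methyl cellulose or corn oil, depending on the compound. […] AUCpo is reported as ng·h/mL and is the mean of measurements in three animals.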

[8] = Cmax in Crl:CD(SD) rat at 3 mg/kg, po by LC-MS/MS analysis; type: ADME, organism-based; set-up: dose 3 mg/kg, route oral; conditions: in vivo; how it was run: as §1
[9] = Retention time in human liver microsomes at 1 uM by HPLC analysis; type: ADME, microsome
How it was run: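 Incubated for 30 min with human liver microsomes. Parent and metabolites were analysed by HPLC and LC/MSⁿ, giving retention times, [M+H]⁺ and major fragment ions.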

[10] = Clearance in Crl:CD(SD) rat at 0.2 mg/kg, iv by LC-MS/MS analysis; type: ADME, organism-based; conditions: in vivo; how it was run: as §1
[11] = MRT in Crl:CD(SD) rat at 3 mg/kg, po by LC-MS/MS analysis; type: ADME, organism-based; conditions: in vivo; how it was run: as §1
[12] = pH 6.8 buffer solution, read-out: solubility

SMILES | remaining at 20 min, 1 µM [1] | solubility [2, 12] | Stability [3] | bioavailability [4] | Tmax [5] | Vd [6] | AUC [7] | Cmax [8] | Retention_time [9] | clearance [10] | MRT [11] | solubility ([2]; buffer)
Cc1cc(-c2nc3cccnn3c2-c2ccnc(NC(=O)c3ccncc3)c2)ccc1F | 75 µL/min/mg | 0.75 µg/mL (≈ 1.77 µM) | 177 µL/min/mg |  |  |  |  |  |  |  |  | 
Cc1ccc(C(=O)Nc2cc(-c3c(-c4ccc(F)c(C)c4)nc4cccnn34)ccn2)cn1 | 53 µL/min/mg | 0.38 µg/mL (≈ 0.867 µM) |  |  |  |  |  |  |  |  |  | 
Cc1cc(-c2nc3cccnn3c2-c2ccnc(NC(=O)c3cc[n+]([O-])c(C)c3)c2)ccc1F | 16 µL/min/mg | 0.91 µg/mL (≈ 2 µM) |  | 13.5% | 2 h | 1.38 L/kg | 703 ng·h/mL | 75 ng/mL | 23 min | 10 mL/min/kg | 5.32 h | 
Cc1cc(-c2nc3cccnn3c2-c2ccnc(NC(=O)c3ccc(C)[n+]([O-])c3)c2)ccc1F | 23 µL/min/mg | 2.4 µg/mL (≈ 5.28 µM) |  |  |  |  |  |  |  |  |  | 
Cc1cc(-c2nc3cccnn3c2-c2ccnc(NC(=O)c3cc[n+]([O-])c(C)c3)c2)ccc1F.O=S(=O)(O)O |  |  |  | 42.6% | 1.67 h | 1.38 L/kg | 2130 ng·h/mL | 190 ng/mL |  | 10 mL/min/kg | 5.63 h | Insoluble
Cc1cc(-c2nc3cccnn3c2-c2ccnc(NC(=O)c3cccnc3)c2)ccc1F | 71 µL/min/mg | 0.92 µg/mL (≈ 2.17 µM) |  |  |  |  |  |  |  |  |  | 
Cc1cc(C(=O)Nc2cc(-c3c(-c4ccc(F)c(C)c4)nc4cccnn34)ccn2)ccn1 | 65 µL/min/mg | 0.15 µg/mL (≈ 0.342 µM) | 132 µL/min/mg |  |  |  |  |  | 33.4 min |  |  | 
